From ChEMBL document CHEMBL1122366, “Potential antiatherosclerotic agents. 3. Substituted benzoic and non benzoic acid analogues of cetaben” (1983)
Values belong to the compound of their own block, whether it stands above or below them.

Key:
Rattus norvegicus [1] = experiment: In vivo triglyceride lowering activity dosed at 0.10 % of the diet.; format: functional
Method in brief: (§1)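 Normal rats were dosed in the diet. Serum sterol and triglyceride levels were measured and expressed as the mean percent of control values. Significance versus control was reported at p < 0.05, 0.01 and 0.001.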

Rattus norvegicus [2] = experiment: In vivo triglyceride lowering activity when dosed as 0.01 % of the diet; format: functional; method in brief: as §1
[3] = molecular target: T1, Sterol O-acyltransferase 1 (Rattus norvegicus) (UniProt O70536); experiment: In vitro inhibition of acyl coenzyme A:cholesterol acyltransferase; design: concentration or dose not given beside the values; conditions: concentration not given here
T1 sequence (whole entry): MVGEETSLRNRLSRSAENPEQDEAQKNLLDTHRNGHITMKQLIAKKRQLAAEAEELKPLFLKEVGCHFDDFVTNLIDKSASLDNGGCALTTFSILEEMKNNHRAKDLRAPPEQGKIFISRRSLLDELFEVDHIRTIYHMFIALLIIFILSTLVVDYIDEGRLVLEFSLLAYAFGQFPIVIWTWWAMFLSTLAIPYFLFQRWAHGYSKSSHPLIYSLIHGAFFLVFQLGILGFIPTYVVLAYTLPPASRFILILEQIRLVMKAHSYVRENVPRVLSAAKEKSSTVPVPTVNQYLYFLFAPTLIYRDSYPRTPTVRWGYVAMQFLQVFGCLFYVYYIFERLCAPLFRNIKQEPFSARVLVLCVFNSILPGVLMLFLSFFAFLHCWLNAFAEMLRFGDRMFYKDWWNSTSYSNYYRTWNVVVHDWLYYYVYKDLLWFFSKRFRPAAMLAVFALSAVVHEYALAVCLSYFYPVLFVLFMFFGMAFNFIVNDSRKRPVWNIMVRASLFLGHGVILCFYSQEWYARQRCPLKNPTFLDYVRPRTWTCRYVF
Method in brief: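 Enzyme fatty acyl-CoA:cholesterol acyltransferase (ACAT), assayed in vitro at a single drug concentration of 5.2 μg/mL. The value is the mean percent inhibition of enzyme activity.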

Rattus norvegicus [4] = experiment: In vivo sterol lowering activity at dose of 0.10 % of the diet; format: functional; method in brief: as §1
Rattus norvegicus [5] = experiment: In vivo sterol lowering activity when dosed as 0.01 % of the diet; format: functional; method in brief: as §1
Rattus norvegicus [6] = experiment: In vivo sterol lowering activity when dosed as 0.03 % of the diet; format: functional; method in brief: as §1
Rattus norvegicus [7] = experiment: In vivo triglyceride lowering activity when dosed at 0.03 % of the diet; format: functional; method in brief: as §1

inhibition [3]: 0%
Compound: CCCCCCCCCCCCCCCCNc1cc(C(=O)[O-])cc(C(=O)[O-])c1.[Na+].[Na+]
serum triglyceride, percent of control (Rattus norvegicus [1]): 103%
serum triglyceride level, percent of control (Rattus norvegicus [2]): 96%
serum sterol level, percent of control (Rattus norvegicus [4]): 90%
serum sterol level, % of control (Rattus norvegicus [5]): 92%
serum sterol level, percent of control (Rattus norvegicus [6]): 99%
serum triglyceride level, percent of control (Rattus norvegicus [7]): 115%

inhibition [3]: < 45%
Compound: CCCCCCCCCCCCCCCCNc1ccc(C(=O)NCCS(=O)(=O)O)cc1
serum triglyceride, percent of control (Rattus norvegicus [1]): <56%
serum triglyceride level, percent of control (Rattus norvegicus [2]): <67%
serum sterol level, percent of control (Rattus norvegicus [4]): <80%
serum sterol level, % of control (Rattus norvegicus [5]): 91%
serum sterol level, percent of control (Rattus norvegicus [6]): 90%
serum triglyceride level, percent of control (Rattus norvegicus [7]): 71%

inhibition [3]: 21%
Compound: CCCCCCCCCCCCCCCCNc1ccc(C(=O)NNC(C)=O)cc1
serum triglyceride, percent of control (Rattus norvegicus [1]): <66%
serum triglyceride level, percent of control (Rattus norvegicus [2]): 75%
serum sterol level, percent of control (Rattus norvegicus [4]): 91%
serum sterol level, % of control (Rattus norvegicus [5]): 93%
serum sterol level, percent of control (Rattus norvegicus [6]): <83%
serum triglyceride level, percent of control (Rattus norvegicus [7]): <74%

inhibition [3]: 0%
Compound: CCCCCCCCCCCCCCCCNc1ccc(C(=O)Oc2ccccc2)cc1
serum triglyceride, percent of control (Rattus norvegicus [1]): <76%
serum triglyceride level, percent of control (Rattus norvegicus [2]): 105%
serum sterol level, percent of control (Rattus norvegicus [4]): <84%
serum sterol level, % of control (Rattus norvegicus [5]): 89%
serum sterol level, percent of control (Rattus norvegicus [6]): 85%
serum triglyceride level, percent of control (Rattus norvegicus [7]): 76%

The next lines start with the compound.

Compound: CCCCCCCCCCCCCCCCNc1csc(C(=O)O)c1
serum triglyceride, percent of control (Rattus norvegicus [1]): 79%
serum triglyceride level, percent of control (Rattus norvegicus [2]): 112%
inhibition [3]: 70%
serum sterol level, percent of control (Rattus norvegicus [4]): 98%
serum sterol level, % of control (Rattus norvegicus [5]): 98%
serum sterol level, percent of control (Rattus norvegicus [6]): 101%
serum triglyceride level, percent of control (Rattus norvegicus [7]): 103%

Compound: CCCCCCCCCCCCCCCCNc1ccc(C(=O)O)cn1
serum triglyceride, percent of control (Rattus norvegicus [1]): 94%
serum triglyceride level, percent of control (Rattus norvegicus [2]): 121%
inhibition [3]: < 45%
serum sterol level, percent of control (Rattus norvegicus [4]): 90%
serum sterol level, % of control (Rattus norvegicus [5]): 102%
serum sterol level, percent of control (Rattus norvegicus [6]): <84%
serum triglyceride level, percent of control (Rattus norvegicus [7]): 88%

Compound: CCCCCCCCCCCCCCCCNc1ncc(C(=O)O)cn1
serum triglyceride, percent of control (Rattus norvegicus [1]): 93%
serum triglyceride level, percent of control (Rattus norvegicus [2]): 89%
inhibition [3]: < 21%
serum sterol level, percent of control (Rattus norvegicus [4]): 114%
serum sterol level, % of control (Rattus norvegicus [5]): 108%
serum sterol level, percent of control (Rattus norvegicus [6]): 108%
serum triglyceride level, percent of control (Rattus norvegicus [7]): 94%

Compound: CCCCCCCCCCCCCCCCNc1ccc(C2SCCCS2)cc1
serum triglyceride, percent of control (Rattus norvegicus [1]): 91%
serum triglyceride level, percent of control (Rattus norvegicus [2]): 105%
inhibition [3]: 9%
serum sterol level, percent of control (Rattus norvegicus [4]): 93%
serum sterol level, % of control (Rattus norvegicus [5]): 102%
serum sterol level, percent of control (Rattus norvegicus [6]): 92%
serum triglyceride level, percent of control (Rattus norvegicus [7]): 114%

Compound: CCCCCCCCCCCCCCCCNc1ccc(C(=O)O)cc1F
serum triglyceride, percent of control (Rattus norvegicus [1]): <49%
serum triglyceride level, percent of control (Rattus norvegicus [2]): 91%
inhibition [3]: < 27%
serum sterol level, percent of control (Rattus norvegicus [4]): <79%
serum sterol level, % of control (Rattus norvegicus [5]): 108%
serum sterol level, percent of control (Rattus norvegicus [6]): 98%
serum triglyceride level, percent of control (Rattus norvegicus [7]): 89%

Compound: CCCCCCCCCCCCCCCCNc1ccc(C(=O)N2CCCCCC2)cc1
serum triglyceride, percent of control (Rattus norvegicus [1]): 68%
serum triglyceride level, percent of control (Rattus norvegicus [2]): 72%
inhibition [3]: < 61%
serum sterol level, percent of control (Rattus norvegicus [4]): 106%
serum sterol level, % of control (Rattus norvegicus [5]): 110%
serum sterol level, percent of control (Rattus norvegicus [6]): 105%
serum triglyceride level, percent of control (Rattus norvegicus [7]): 90%

Compound: CCCCCCCCCCCCCCCCNc1ccc(CCCC(=O)O)cc1
serum triglyceride, percent of control (Rattus norvegicus [1]): <51%
serum triglyceride level, percent of control (Rattus norvegicus [2]): <68%
inhibition [3]: < 32%
serum sterol level, percent of control (Rattus norvegicus [4]): 97%
serum sterol level, % of control (Rattus norvegicus [5]): 100%
serum sterol level, percent of control (Rattus norvegicus [6]): 95%
serum triglyceride level, percent of control (Rattus norvegicus [7]): <61%

Compound: CCCCCCCCCCCCCCCCNc1ccc(C(=O)OCC)c(C(=O)OCC)c1
serum triglyceride, percent of control (Rattus norvegicus [1]): <72%
serum triglyceride level, percent of control (Rattus norvegicus [2]): 86%
inhibition [3]: < 37%
serum sterol level, percent of control (Rattus norvegicus [4]): 90%
serum sterol level, % of control (Rattus norvegicus [5]): 98%
serum sterol level, percent of control (Rattus norvegicus [6]): 99%
serum triglyceride level, percent of control (Rattus norvegicus [7]): 93%
